# Results published in ChEMBL document CHEMBL5058577, “EUbOPEN Chemogenomics Library 2 (Multiplex)” (2022).
# Test system: Fibroblast
# Assay: Multiplex assay against human fibroblast
# Assay type: toxicity, cell-based
# Method in brief: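 Live cells carried four stains from seeding: Hoechst33342, BioTracker Green Microtubule Cytoskeleton Dye, MitoTracker Red and Annexin V Alexa Fluor 680. They were imaged on a CQ1 microscope at 37°C and 5% CO2 after compound addition. Using CellPathfinder machine-learning gating, cells were split into Hoechst high-intensity objects or normal cells, normal cells into healthy, pyknosed or fragmented nuclei, and pyknosed cells into mitotic or apoptotic; tubulin, mitochondrial-mass and membrane-permeability phenotypes are per cents of healthy-nucleus cells.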
# [1] = 12 h, 1 µM, compound concentration 1 uM, replicate 1
# [2] = 12 h, 1 µM, compound concentration 1 uM, replicate 2
# [3] = 12 h, 10 µM, compound concentration 10 uM, replicate 1
# [4] = 12 h, 10 µM, compound concentration 10 uM, replicate 2
# [5] = 24 h, 1 µM, compound concentration 1 uM, replicate 1
# [6] = 24 h, 1 µM, compound concentration 1 uM, replicate 2
# [7] = 24 h, 10 µM, compound concentration 10 uM, replicate 1
# [8] = 24 h, 10 µM, compound concentration 10 uM, replicate 2
# [9] = 48 h, 1 µM, compound concentration 1 uM, replicate 1
# [10] = 48 h, 1 µM, compound concentration 1 uM, replicate 2
# [11] = 48 h, 10 µM, compound concentration 10 uM, replicate 1
# [12] = 48 h, 10 µM, compound concentration 10 uM, replicate 2
smiles,measurement,setting,value
O=C(O)c1cc2ccccc2c(Cc2c(O)c(C(=O)O)cc3ccccc23)c1O [PAMOIC ACID],Population Apoptotic (%),[1],54%
same,Population Fragmented Nuclei (%),[1],10%
same,Population Healthy Nuclei (%),[1],81%
same,Population Hoechst High Intensity Objects (%),[1],2%
same,Population Membrane Permeable-Phenotype (%),[1],0%
same,Population Mitochondria Different-Phenotype (%),[1],2%
same,Population Mitotic Cells (%),[1],45%
same,Population Normal (%),[1],97%
same,Population Pyknosed Nuclei (%),[1],7%
same,Population Tubulin-Different-Phenotype (%),[1],20%
same,Total Cell Count,[1],147
same,Population Apoptotic (%),[2],32%
same,Population Fragmented Nuclei (%),[2],23%
same,Population Healthy Nuclei (%),[2],56%
same,Population Hoechst High Intensity Objects (%),[2],6%
same,Population Membrane Permeable-Phenotype (%),[2],6%
same,Population Mitochondria Different-Phenotype (%),[2],8%
same,Population Mitotic Cells (%),[2],67%
same,Population Normal (%),[2],93%
same,Population Pyknosed Nuclei (%),[2],19%
same,Population Tubulin-Different-Phenotype (%),[2],34%
same,Total Cell Count,[2],154
same,Population Apoptotic (%),[3],40%
same,Population Fragmented Nuclei (%),[3],7%
same,Population Healthy Nuclei (%),[3],80%
same,Population Hoechst High Intensity Objects (%),[3],4%
same,Population Membrane Permeable-Phenotype (%),[3],1%
same,Population Mitochondria Different-Phenotype (%),[3],5%
same,Population Mitotic Cells (%),[3],60%
same,Population Normal (%),[3],95%
same,Population Pyknosed Nuclei (%),[3],11%
same,Population Tubulin-Different-Phenotype (%),[3],23%
same,Total Cell Count,[3],132
same,Population Apoptotic (%),[4],37%
same,Population Fragmented Nuclei (%),[4],24%
same,Population Healthy Nuclei (%),[4],51%
same,Population Membrane Permeable-Phenotype (%),[4],3%
same,Population Mitochondria Different-Phenotype (%),[4],3%
same,Population Mitotic Cells (%),[4],62%
same,Population Pyknosed Nuclei (%),[4],24%
same,Population Tubulin-Different-Phenotype (%),[4],51%
same,Total Cell Count,[4],156
same,Population Apoptotic (%),[5],33%
same,Population Fragmented Nuclei (%),[5],10%
same,Population Healthy Nuclei (%),[5],86%
same,Population Hoechst High Intensity Objects (%),[5],3%
same,Population Membrane Permeable-Phenotype (%),[5],0%
same,Population Mitochondria Different-Phenotype (%),[5],2%
same,Population Mitotic Cells (%),[5],66%
same,Population Normal (%),[5],96%
same,Population Pyknosed Nuclei (%),[5],4%
same,Population Tubulin-Different-Phenotype (%),[5],17%
same,Total Cell Count,[5],156
same,Population Apoptotic (%),[6],32%
same,Population Fragmented Nuclei (%),[6],23%
same,Population Healthy Nuclei (%),[6],58%
same,Population Hoechst High Intensity Objects (%),[6],6%
same,Population Membrane Permeable-Phenotype (%),[6],9%
same,Population Mitochondria Different-Phenotype (%),[6],11%
same,Population Mitotic Cells (%),[6],68%
same,Population Normal (%),[6],93%
same,Population Pyknosed Nuclei (%),[6],18%
same,Population Tubulin-Different-Phenotype (%),[6],39%
same,Total Cell Count,[6],147
same,Population Apoptotic (%),[7],50%
same,Population Fragmented Nuclei (%),[7],8%
same,Population Healthy Nuclei (%),[7],77%
same,Population Hoechst High Intensity Objects (%),[7],2%
same,Population Membrane Permeable-Phenotype (%),[7],1%
same,Population Mitochondria Different-Phenotype (%),[7],1%
same,Population Mitotic Cells (%),[7],50%
same,Population Normal (%),[7],97%
same,Population Pyknosed Nuclei (%),[7],13%
same,Population Tubulin-Different-Phenotype (%),[7],20%
same,Total Cell Count,[7],138
same,Population Apoptotic (%),[8],40%
same,Population Fragmented Nuclei (%),[8],34%
same,Population Healthy Nuclei (%),[8],52%
same,Population Hoechst High Intensity Objects (%),[8],5%
same,Population Membrane Permeable-Phenotype (%),[8],3%
same,Population Mitochondria Different-Phenotype (%),[8],5%
same,Population Mitotic Cells (%),[8],59%
same,Population Normal (%),[8],94%
same,Population Tubulin-Different-Phenotype (%),[8],39%
same,Total Cell Count,[8],170
same,Population Apoptotic (%),[9],25%
same,Population Fragmented Nuclei (%),[9],12%
same,Population Healthy Nuclei (%),[9],79%
same,Population Hoechst High Intensity Objects (%),[9],4%
same,Population Membrane Permeable-Phenotype (%),[9],0%
same,Population Mitochondria Different-Phenotype (%),[9],2%
same,Population Mitotic Cells (%),[9],75%
same,Population Normal (%),[9],95%
same,Population Pyknosed Nuclei (%),[9],8%
same,Population Tubulin-Different-Phenotype (%),[9],23%
same,Total Cell Count,[9],155
same,Population Apoptotic (%),[10],38%
same,Population Fragmented Nuclei (%),[10],23%
same,Population Healthy Nuclei (%),[10],58%
same,Population Hoechst High Intensity Objects (%),[10],3%
same,Population Membrane Permeable-Phenotype (%),[10],9%
same,Population Mitochondria Different-Phenotype (%),[10],8%
same,Population Mitotic Cells (%),[10],61%
same,Population Normal (%),[10],96%
same,Population Pyknosed Nuclei (%),[10],17%
same,Population Tubulin-Different-Phenotype (%),[10],44%
same,Total Cell Count,[10],152
same,Population Apoptotic (%),[11],50%
same,Population Fragmented Nuclei (%),[11],19%
same,Population Healthy Nuclei (%),[11],72%
same,Population Hoechst High Intensity Objects (%),[11],5%
same,Population Membrane Permeable-Phenotype (%),[11],2%
same,Population Mitochondria Different-Phenotype (%),[11],5%
same,Population Mitotic Cells (%),[11],50%
same,Population Normal (%),[11],94%
same,Population Pyknosed Nuclei (%),[11],7%
same,Population Tubulin-Different-Phenotype (%),[11],29%
same,Total Cell Count,[11],136
same,Population Apoptotic (%),[12],60%
same,Population Fragmented Nuclei (%),[12],32%
same,Population Healthy Nuclei (%),[12],60%
same,Population Hoechst High Intensity Objects (%),[12],3%
same,Population Membrane Permeable-Phenotype (%),[12],3%
same,Population Mitochondria Different-Phenotype (%),[12],1%
same,Population Mitotic Cells (%),[12],40%
same,Population Normal (%),[12],96%
same,Population Pyknosed Nuclei (%),[12],6%
same,Population Tubulin-Different-Phenotype (%),[12],28%
same,Total Cell Count,[12],156
